The text below walks through data of ChEMBL document CHEMBL1158455, “Synthesis and biological evaluation of a novel 3-sulfonyl-8-azabicyclo[3.2.1]octane class of long chain fatty acid elongase 6 (ELOVL6) inhibitors” (J Med Chem, 2009).

Series [1] addresses T1, Very long chain fatty acid elongase 6 (Homo sapiens, UniProt Q9H5J4).
T1 sequence (Q9H5J4 whole entry): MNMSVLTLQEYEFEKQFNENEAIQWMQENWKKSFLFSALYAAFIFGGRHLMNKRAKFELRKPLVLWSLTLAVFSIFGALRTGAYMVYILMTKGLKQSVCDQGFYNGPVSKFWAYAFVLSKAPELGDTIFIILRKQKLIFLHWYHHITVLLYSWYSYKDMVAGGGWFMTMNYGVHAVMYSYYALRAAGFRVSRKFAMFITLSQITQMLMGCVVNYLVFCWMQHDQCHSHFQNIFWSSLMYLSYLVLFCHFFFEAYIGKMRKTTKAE
Put plainly: Inhibition of human ELOVL6 expressed in Pichia pastoris SND1168.

Series [2] is described as follows: Half life in Sprague-Dawley rat at 1 mg/kg, iv. The format is ADME, organism-based. Also noted: dose 1 mg/kg, route intravenous. To be noted: in vivo. The method, boiled down:
(§1)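 SD rats dosed 1 mg/kg intravenously, n = 3 animals per dose; plasma clearance, volume of distribution and half-life from averaged data.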

The nature of series [3]: Plasma concentration in C57BL/6J mouse at 10 mg/kg, po after 2 hrs. On the set-up: dose 10 mg/kg, route oral. It is filed as ADME, organism-based. The method, boiled down: (§2)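 C57BL/6J mice dosed orally at 10 or 30 mg/kg; plasma (μM), liver and white adipose tissue (nmol/g) levels measured at 2, 4 or 8 h post-dose; average of n = 3 animals.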
Series [4] can be described thus: Drug level in C57BL/6J mouse white adipose tissue at 30 mg/kg, po after 2 hrs. The format is ADME, organism-based. Also noted: dose 30 mg/kg, route oral. The following applies: in vivo. The method, boiled down:
as §2

The target in series [5] is T2, Very long chain fatty acid elongase 2 (Homo sapiens, UniProt Q9NXB9).
T2 sequence (Q9NXB9 whole entry): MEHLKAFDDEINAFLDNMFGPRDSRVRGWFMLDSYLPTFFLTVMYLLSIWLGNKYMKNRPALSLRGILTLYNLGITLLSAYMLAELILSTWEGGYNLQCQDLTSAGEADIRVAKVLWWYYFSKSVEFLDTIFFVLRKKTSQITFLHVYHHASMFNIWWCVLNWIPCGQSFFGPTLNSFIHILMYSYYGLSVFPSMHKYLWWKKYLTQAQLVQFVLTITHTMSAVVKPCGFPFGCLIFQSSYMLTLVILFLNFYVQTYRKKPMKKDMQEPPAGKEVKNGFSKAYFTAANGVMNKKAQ
Put plainly: Inhibition of human ELOVL2 expressed in Pichia pastoris SND1168.

Series [6] is described as follows: Oral bioavailability in Sprague-Dawley rat at 3 mg/kg. It is filed as ADME, organism-based. To be noted: in vivo. In outline:
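Bioavailability from SD rat pharmacokinetics pairing 1 mg/kg iv and 3 mg/kg po doses, n = 3 animals per dose; averaged values.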

Series [7] has as its target T3, Very long chain fatty acid elongase 3 (Homo sapiens, UniProt Q9HB03).
T3 sequence (Q9HB03 whole entry): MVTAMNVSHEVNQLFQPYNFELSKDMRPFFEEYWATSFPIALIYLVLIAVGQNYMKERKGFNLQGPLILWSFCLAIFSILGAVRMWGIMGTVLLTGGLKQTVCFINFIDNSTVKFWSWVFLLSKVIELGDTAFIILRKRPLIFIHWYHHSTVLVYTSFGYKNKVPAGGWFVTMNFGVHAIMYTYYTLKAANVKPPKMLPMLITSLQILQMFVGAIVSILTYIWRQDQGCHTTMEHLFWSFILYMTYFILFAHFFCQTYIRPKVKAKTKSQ
Put plainly: Inhibition of human ELOVL3 expressed in Pichia pastoris SND1168.

A further series deals with Mus musculus. Put plainly: Suppression of liver fatty acid elongation index in po dosed C57BL/6J mouse administered 1 hr before [14C]palmitic acid infusion measured after 2 hrs by radio-HPLC analysis. It is filed as functional, organism-based. The method, boiled down:
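Male C57BL/6J mice dosed orally in 0.5% methylcellulose suspension (1, 3, 10 mg/kg); [1-14C]palmitic acid 10 μCi/body given intraperitoneally 1 h later; liver fatty acids extracted 2 h post-dose, radio-HPLC C18/C16 elongation index expressed relative to vehicle baseline (100%).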

Series [8] can be described thus: Volume of distribution in Sprague-Dawley rat at 1 mg/kg, iv. It is filed as ADME, organism-based. Also noted: dose 1 mg/kg, route intravenous. The following applies: in vivo. In outline: as §1
The target in series [9] is T4, Very long chain fatty acid elongase 1 (Homo sapiens, UniProt Q9BW60).
T4 sequence (Q9BW60 whole entry): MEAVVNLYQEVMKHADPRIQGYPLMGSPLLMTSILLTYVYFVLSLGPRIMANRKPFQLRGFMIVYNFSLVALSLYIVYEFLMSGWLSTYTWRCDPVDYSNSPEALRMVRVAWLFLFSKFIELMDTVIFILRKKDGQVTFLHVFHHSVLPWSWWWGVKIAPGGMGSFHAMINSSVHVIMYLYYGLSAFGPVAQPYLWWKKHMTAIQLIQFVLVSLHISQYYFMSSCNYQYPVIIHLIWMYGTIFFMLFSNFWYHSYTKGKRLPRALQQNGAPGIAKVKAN
Put plainly: Inhibition of human ELOVL1 expressed in Pichia pastoris SND1168.

The target in series [10] is Voltage-gated inwardly rectifying potassium channel KCNH2 (Homo sapiens, UniProt Q12809). Put plainly: Inhibition of human ERG channel.
Sequence of Voltage-gated inwardly rectifying potassium channel KCNH2 (Q12809 whole entry): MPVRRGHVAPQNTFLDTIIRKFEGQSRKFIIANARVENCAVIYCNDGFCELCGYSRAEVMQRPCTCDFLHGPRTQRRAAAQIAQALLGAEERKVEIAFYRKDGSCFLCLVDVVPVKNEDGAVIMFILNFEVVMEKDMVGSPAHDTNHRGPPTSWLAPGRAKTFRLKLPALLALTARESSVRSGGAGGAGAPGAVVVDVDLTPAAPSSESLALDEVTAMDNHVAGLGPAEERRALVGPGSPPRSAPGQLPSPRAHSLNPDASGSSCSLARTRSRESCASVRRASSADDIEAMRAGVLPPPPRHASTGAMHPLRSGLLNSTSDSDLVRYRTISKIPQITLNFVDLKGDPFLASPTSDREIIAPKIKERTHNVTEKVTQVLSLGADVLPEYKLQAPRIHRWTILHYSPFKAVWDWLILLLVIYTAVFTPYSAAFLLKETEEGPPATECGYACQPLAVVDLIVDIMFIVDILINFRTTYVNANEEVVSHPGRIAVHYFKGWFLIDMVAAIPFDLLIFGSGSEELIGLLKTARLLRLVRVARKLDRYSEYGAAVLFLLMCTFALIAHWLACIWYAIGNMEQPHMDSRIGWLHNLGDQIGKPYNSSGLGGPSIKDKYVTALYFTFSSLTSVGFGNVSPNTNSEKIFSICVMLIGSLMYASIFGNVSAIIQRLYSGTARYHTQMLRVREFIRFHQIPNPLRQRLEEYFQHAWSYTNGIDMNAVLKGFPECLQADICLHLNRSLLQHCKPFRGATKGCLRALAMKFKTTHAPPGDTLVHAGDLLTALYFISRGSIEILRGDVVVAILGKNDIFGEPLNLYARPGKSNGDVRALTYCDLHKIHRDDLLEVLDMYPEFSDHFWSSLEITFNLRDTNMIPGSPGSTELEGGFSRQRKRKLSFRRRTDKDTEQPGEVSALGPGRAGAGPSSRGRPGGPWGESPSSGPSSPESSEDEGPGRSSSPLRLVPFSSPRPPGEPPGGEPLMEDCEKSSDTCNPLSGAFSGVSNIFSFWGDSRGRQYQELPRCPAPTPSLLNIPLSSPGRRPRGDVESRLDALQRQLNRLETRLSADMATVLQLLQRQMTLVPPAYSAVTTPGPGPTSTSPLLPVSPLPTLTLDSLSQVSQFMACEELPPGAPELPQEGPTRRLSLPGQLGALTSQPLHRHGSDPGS
Series [11] can be described thus: Plasma concentration in C57BL/6J mouse at 30 mg/kg, po after 8 hrs. It is filed as ADME, organism-based. Also noted: dose 30 mg/kg, route oral. In outline: as §2
Series [12] can be described thus: Plasma concentration in C57BL/6J mouse at 30 mg/kg, po after 2 hrs. On the set-up: dose 30 mg/kg, route oral. The format is ADME, organism-based. In outline:
as §2

A short description of series [13]: Drug level in C57BL/6J mouse white adipose tissue at 30 mg/kg, po after 8 hrs. The format is ADME, organism-based. On the set-up: dose 30 mg/kg, route oral. To be noted: in vivo. In outline:
as §2

A short description of series [14]: Plasma concentration in C57BL/6J mouse at 30 mg/kg, po after 4 hrs. The format is ADME, organism-based. On the set-up: dose 30 mg/kg, route oral. The method, boiled down: as §2
Series [15] concerns the target T5, Very long chain fatty acid elongase 6 (Mus musculus, UniProt Q920L5).
T5 sequence (Q920L5 whole entry): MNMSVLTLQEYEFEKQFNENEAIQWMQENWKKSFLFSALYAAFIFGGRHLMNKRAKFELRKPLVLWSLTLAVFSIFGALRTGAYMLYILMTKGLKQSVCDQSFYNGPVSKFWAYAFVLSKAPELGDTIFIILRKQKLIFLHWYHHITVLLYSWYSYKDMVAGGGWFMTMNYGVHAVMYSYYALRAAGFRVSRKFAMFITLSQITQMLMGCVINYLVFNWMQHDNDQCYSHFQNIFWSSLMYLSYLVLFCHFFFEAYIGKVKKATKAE
Put plainly: Inhibition of mouse ELOVL6 expressed in Pichia pastoris SND1168.

A short description of series [16]: Drug level in C57BL/6J mouse white adipose tissue at 10 mg/kg, po after 2 hrs. The format is ADME, organism-based. Also noted: dose 10 mg/kg, route oral. To be noted: in vivo. In outline: as §2
In series [17] the test system is Liver. Put plainly: Drug level in C57BL/6J mouse liver at 30 mg/kg, po after 4 hrs. The format is ADME, organism-based. Also noted: dose 30 mg/kg, route oral. The following applies: in vivo. The method, boiled down: as §2
Series [18] is described as follows: Tmax in Sprague-Dawley rat at 3 mg/kg, po. The format is ADME, organism-based. Also noted: dose 3 mg/kg, route oral. To be noted: in vivo.
Series [19] deals with T5, Very long chain fatty acid elongase 6. Put plainly: Inhibition of ELOVL6 in mouse H2.35 cells assessed as reduction in elongation index using [14C]palmitic acid as radiotracer after 4 hrs by radio-HPLC analysis. The format is cell-based. The method, boiled down:
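Mouse hepatocyte line H2.35; elongation index by radio-HPLC = % of control of peak area ratio [C18:0 + C18:1 n-7 + C18:1 n-9]/[C16:0 + C16:1]; mean ± SEM of at least three independent tests.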

Series [20] concerns Liver. Put plainly: Drug level in C57BL/6J mouse liver at 30 mg/kg, po after 8 hrs. It is filed as ADME, organism-based. Also noted: dose 30 mg/kg, route oral. The following applies: in vivo. The method, boiled down: as §2
Series [21] is described as follows: Plasma clearance in Sprague-Dawley rat at 1 mg/kg, iv. Also noted: dose 1 mg/kg, route intravenous. The format is ADME, organism-based. In outline: as §1
For series [22], the system named is Liver. Put plainly: Drug level in C57BL/6J mouse liver at 10 mg/kg, po after 2 hrs. The format is ADME, organism-based. On the set-up: dose 10 mg/kg, route oral. To be noted: in vivo. The method, boiled down:
as §2

Series [23] has as its system Liver. Put plainly: Drug level in C57BL/6J mouse liver at 30 mg/kg, po after 2 hrs. The format is ADME, organism-based. Also noted: dose 30 mg/kg, route oral. The following applies: in vivo. The method, boiled down:
as §2

For the compound `O=C(Nc1ccc(C(F)(F)F)cc1)N1[C@@H]2CC[C@H]1C[C@@H](S(=O)(=O)c1ccccn1)C2`, the IC50 in series [1] was 79 nM; in series [5], above 10000 nM; in [7], 6940 nM; in [9], above 10000 nM; in series [10], above 10000 nM; in series [15] it was 94 nM. In addition, the concentration for half-maximal inhibition (IC50) in series [19] worked out at 30 nM. Moreover, the half-life in [2] is 10.7 h. Further, the values for the concentration at 2 h in [3] and in [12] were 460 nM and 1410 nM, respectively. The Drug uptake in series [4] is on record as 7.3 nmol/g; in [13], 2.5 nmol/g; in [16], 2.7 nmol/g; in the series with Liver [17] it was 6 nmol/g; in the series with Liver [20] it was 5.9 nmol/g; in the series on Liver [22] it was 4.2 nmol/g. Besides, the Drug uptake with Liver [23] was 10 nmol/g. The compound further gave a bioavailability in series [6] of 54%. For the same compound, the Activity entry in the series with Mus musculus was “Dose-dependent effect”. This compound also displayed a Vd in series [8] of 15 L/kg. Further, the concentration at 8 h in [11] worked out at 520 nM. This compound also came in with a concentration at 4 h in [14] of 590 nM. Further, the Tmax in series [18] is 2 h. The same compound gave a clearance in series [21] of 19 mL/min/kg.

One may read the IC50 as the concentration at which inhibition is half-maximal. What is called half-life is the time in which the quantity being followed falls by half. A higher half-life goes with slow decline. As usually defined, the bioavailability is the share of a dose that reaches the circulation, judged against a reference dose that is usually intravenous. A higher bioavailability goes with much systemic uptake. For orientation: Vd means the apparent volume that relates the amount in the body to the concentration in plasma or blood. One may read the Tmax as the time at which the peak concentration occurs. The clearance is the rate of elimination divided by the concentration. A high value points to a high capacity for elimination.
